Results: ChEMBL document CHEMBL1157729, “Structure-activity relationship and mechanism of action studies of manzamine analogues for the control of neuroinflammation and cerebral infections” (J Med Chem, 2010)
Converted amounts (≈) assume the structure as drawn.

How the values were obtained:
[1] = Selectivity index, ratio of IC50 for african green monkey (Cercopithecus aethiops) Vero cells to IC50 for chloroquine-sensitive Plasmodium falciparum; format: toxicity, cell-based
[2] = test system: Mycobacterium tuberculosis; assay: Antimycobacterial activity against Mycobacterium tuberculosis; format: functional
[3] = test system: Plasmodium berghei; assay: Antiplasmodial activity against Plasmodium berghei NK65 infected in Swiss Webster mice (Mus musculus) assessed as inhibition of parasitaemia at 1.1 mg/kg, perorally administered 1 day after infection for 3 days measured after 5 days post infection; format: functional; conditions: route oral
Method in brief: (§1)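 Male Swiss Webster mice (18-20 g, ≥5/group) inoculated i.p. with 2×10^7 P. berghei NK-65 parasitized RBC; oral dosing (100 μl, SSV or dilute HCl vehicle) once daily for 3 days from day 1; Giemsa-stained tail blood smears days 5–28; inhibition is % decrease versus untreated controls on day 5.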

[4] = test system: Plasmodium berghei; assay: Antiplasmodial activity against Plasmodium berghei NK65 infected in Swiss Webster mice (Mus musculus) assessed as average parasitaemia at 5 mg/kg, perorally administered 1 day after infection for 3 days measured after 7 days post infection; format: functional; conditions: route oral
[5] = test system: Plasmodium berghei; assay: Antiplasmodial activity against Plasmodium berghei NK65 infected in Swiss Webster mice (Mus musculus) assessed as parasitaemia cure at 5 mg/kg, perorally administered 1 day after infection for 3 days measured after 28 days post infection; format: functional; conditions: route oral
[6] = test system: Plasmodium berghei; assay: Antiplasmodial activity against Plasmodium berghei NK65 infected in Swiss Webster mice (Mus musculus) assessed as average parasitaemia at 1.1 mg/kg, perorally administered 1 day after infection for 3 days measured after 14 days post infection; format: functional; conditions: route oral
[7] = test system: Plasmodium berghei; assay: Antiplasmodial activity against Plasmodium berghei NK65 infected in Swiss Webster mice (Mus musculus) assessed as average parasitaemia at 5 mg/kg, perorally administered 1 day after infection for 3 days measured after 14 days post infection; format: functional; conditions: route oral
[8] = test system: Plasmodium berghei; assay: Antiplasmodial activity against Plasmodium berghei NK65 infected in Swiss Webster mice (Mus musculus) assessed as average parasitaemia at 3.3 mg/kg, perorally administered 1 day after infection for 3 days measured after 21 days post infection; format: functional; conditions: route oral; method in brief: as §1
[9] = test system: Plasmodium berghei; assay: Antiplasmodial activity against Plasmodium berghei NK65 infected in Swiss Webster mice (Mus musculus) assessed as average parasitaemia at 1.1 mg/kg, perorally administered 1 day after infection for 3 days measured after 28 days post infection; format: functional; conditions: route oral; method in brief: as §1
[10] = test system: Plasmodium berghei; assay: Antiplasmodial activity against Plasmodium berghei NK65 infected in Swiss Webster mice (Mus musculus) at 10 mg/kg, po; format: functional
[11] = test system: Plasmodium berghei; assay: Antiplasmodial activity against Plasmodium berghei NK65 infected in Swiss Webster mice (Mus musculus) assessed as average parasitaemia at 100 mg/kg, perorally administered 1 day after infection measured after 10 days post infection; format: functional; conditions: route oral
[12] = test system: Plasmodium berghei; assay: Antiplasmodial activity against Plasmodium berghei NK65 infected in Swiss Webster mice (Mus musculus) assessed as average parasitaemia at 200 mg/kg, perorally administered 1 day after infection measured after 10 days post infection; format: functional; conditions: Plasmodium berghei, NK65, route oral
Method in brief: (§2)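 Male Swiss Webster mice (18-20 g, ≥5/group) inoculated i.p. with 2×10^7 P. berghei NK-65 parasitized RBC, given a single oral dose (100 μl, SSV or dilute HCl vehicle); parasitemia by Giemsa-stained tail blood smears days 5–28; activity as % decrease versus untreated controls on day 5.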

[13] = test system: Plasmodium berghei; assay: Antiplasmodial activity against Plasmodium berghei NK65 infected in Swiss Webster mice (Mus musculus) assessed as average parasitaemia at 200 mg/kg, perorally administered 1 day after infection measured after 14 days post infection; format: functional; conditions: Plasmodium berghei, NK65, route oral
Method in brief: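 Male Swiss Webster mice (18-20 g), at least 5 per group, were inoculated ip with 2×10^7 P. berghei NK-65-parasitized red cells from a donor mouse and given a single oral dose (100 μl). Stock was made in SSV or 0.1 M HCl and diluted in SSV or 0.01 M HCl. Parasitemia was read from Giemsa-stained tail blood smears from day 5 to day 28. Cure meant no parasitemia through day 28.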

[14] = test system: Plasmodium berghei; assay: Antiplasmodial activity against Plasmodium berghei NK65 infected in Swiss Webster mice (Mus musculus) assessed as average parasitaemia at 50 mg/kg, perorally administered 1 day after infection measured after 28 days post infection; format: functional; conditions: route oral; method in brief: as §2
[15] = species on record: Mus musculus; assay: Toxicity in Plasmodium berghei NK65 infected Swiss Webster mice (Mus musculus) assessed as weight loss after 5 days post infection; format: organism-based; conditions: in vivo, 120 h
[16] = test system: Mus musculus; assay: Toxicity in Plasmodium berghei NK65 infected Swiss Webster mice (Mus musculus) assessed as weight loss at 300 mg/kg, perorally; format: organism-based; design: dose 300 mg/kg, route oral; conditions: in vivo, po
Method in brief: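 P. berghei NK-65 infection in male Swiss Webster mice (18-20 g; 2×10^7 parasitized erythrocytes i.p.; ≥5 per group). A single oral dose of 100 μl, diluted in SSV or 0.01 M HCl, then observation for toxicity signs and body weight. Parasitemia read from Giemsa-stained tail smears from day 5 through day 28. Mice free of parasitemia through day 28 counted as cured.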

[17] = test system: HeLa; assay: Cell cycle arrest in human HeLa cells assessed as increase in G0/G1 phase accumulation at 5 uM after 24 hrs by FACS analysis; format: functional
[18] = test system: HeLa; assay: Cell cycle arrest in human HeLa cells assessed as increase in S phase accumulation at 3 uM after 24 hrs by FACS analysis; format: functional
[19] = test system: HeLa; assay: Cell cycle arrest in human HeLa cells assessed as increase in S phase accumulation at 5 uM after 24 hrs by FACS analysis; format: functional
[20] = test system: Mus musculus; assay: Toxicity in Plasmodium berghei NK65 infected Swiss Webster mice (Mus musculus) at 3 mg/kg, intraperitoneally administered as 10 doses measured after 3 days of inoculation; format: organism-based; design: dose 3 mg/kg, route intraperitoneal; conditions: in vivo, ip, 72 h
Method in brief: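 Male Swiss Webster mice (18-20 g), 5 per group, were inoculated i.p. with 2×10^7 P. berghei NK-65 parasitized red cells. Compound was given i.p. at 10×3 mg/kg, with a vehicle-control group. Day of death, mean survival time and cure were recorded. Parasitemia was read on Giemsa-stained tail-blood smears (days 5, 7), with suppression relative to the control mean. Cure meant no parasitemia through day 28.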

[21] = test system: HeLa; assay: Cell cycle arrest in human HeLa cells assessed as decrease in G2/M phase accumulation at 20 uM after 24 hrs by FACS analysis; format: functional; design: scale not given: the % may be the effect or the level left

With O[C@]12C=C(c3nccc4c3[nH]c3ccccc34)[C@@H]3CCN(CCCC/C=C\CC1)C[C@@]31C[C@@H]3/C=C\CCCCN3[C@H]12 [MANZAMINE A] the “Ratio IC50” value [1] was 44, the MIC [2] was 1.56 µg/mL (≈ 2.84 µM) and the inhibition in vivo at 1.1 mg/kg [3] was 75%. For the same molecule, the inhibition in vivo at 5 mg/kg [4] was 4.5%, the inhibition in vivo at 5 mg/kg [5] was 0% and the inhibition in vivo at 1.1 mg/kg [6] was 21.7%. The inhibition in vivo at 5 mg/kg [7] was 13.5%, the inhibition in vivo at 3.3 mg/kg [8] was 21.6% and the inhibition in vivo at 1.1 mg/kg [9] was 58.6%. It also gave an inhibition in vivo at 10 mg/kg [10] greater than 30%, an inhibition in vivo at 100 mg/kg [11] of 0% and an inhibition in vivo at 200 mg/kg [12] of 0%. For the same molecule, the inhibition in vivo at 200 mg/kg [13] was 0%, the inhibition in vivo at 50 mg/kg [14] was 6.25% and the Activity [15] was “Non-toxic”. The Activity [16] was “Non-toxic”, the Activity [17] was 56.3% and the Activity [18] was 56.2%. The Activity [19] was 56.3%, the Activity [20] was “Non-toxic” and the Activity [21] was 11.8%.
